Reference: ChEMBL document CHEMBL1158122, “Anti-inflammatory, anti-tumor-promoting, and cytotoxic activities of constituents of marigold (Calendula officinalis) flowers” (J Nat Prod, 2006)

Key:
MDA-MB-231 = experiment: Cytotoxicity against human MDA-MB-231 cells after 48 hrs by SRB assay; assay type: functional; settings: MDA-MB-231, 48 h
IGROV-1 = experiment: Cytotoxicity against human IGROV1 cells after 48 hrs by SRB assay; assay type: functional; settings: IGROV-1, 48 h
MDA-MB-435 = experiment: Cytotoxicity against human MDA-MB-435 cells after 48 hrs by SRB assay; assay type: functional; settings: MDA-MB-435, 48 h
HCT-15 = experiment: Cytotoxicity against human HCT-15 cells after 48 hrs by SRB assay; assay type: functional; settings: HCT-15, 48 h
PC-3 = experiment: Cytotoxicity against human PC-3 cells after 48 hrs by SRB assay; assay type: functional; settings: PC-3, 48 h
ACHN = experiment: Cytotoxicity against human ACHN cells after 48 hrs by SRB assay; assay type: functional
Malme-3M = experiment: Cytotoxicity against human MALME-3M cells after 48 hrs by SRB assay; assay type: functional
786-0 = experiment: Cytotoxicity against human 786-0 cells after 48 hrs by SRB assay; assay type: functional; settings: 786-0, 48 h
T47D = experiment: Cytotoxicity against human T47D cells after 48 hrs by SRB assay; assay type: functional
Summary of the method: (§1)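 Tested in the NCI panel of 60 human tumour cell lines covering lung, colon, melanoma, renal, ovarian, breast and leukaemia. At least five concentrations were run in 10-fold dilutions starting from 10^-4 M. Exposure was continuous for 48 h. Growth or viability was estimated by sulforhodamine B protein staining, and GI50 values were reported.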

Raji [1] = experiment: Inhibition of TPA-induced EBV-early antigen activation in human Raji cells at 500 molar ratio relative to TPA; assay type: cell-based; parameters: scale not given: the % may be the effect or the level left; settings: human gammaherpesvirus 4
[2] = Cytotoxicity against human Hs 578T cells after 48 hrs by SRB assay; assay type: functional
[3] = Cytotoxicity against human Raji cells assessed as cell viability at 10 molar ratio; assay type: cell-based; settings: read-out: Activity
Summary of the method: (§2)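 Raji cells were treated with 32 pmol TPA to induce EBV early antigen activation. The test agent was added at 10, 100, 500 or 1000 mol ratio relative to TPA, and Raji cell viability was measured alongside EA activation.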

UACC-62 = experiment: Cytotoxicity against human UACC-62 cells after 48 hrs by SRB assay; assay type: functional; settings: UACC-62, 48 h; summary of the method: as §1
CCRF-CEM = experiment: Cytotoxicity against human CCRF-CEM cells after 48 hrs by SRB assay; assay type: functional
K562 = experiment: Cytotoxicity against human K-562 cells after 48 hrs by SRB assay; assay type: functional; settings: K562, 48 h
SF-268 = experiment: Cytotoxicity against human SF-268 cells after 48 hrs by SRB assay; assay type: functional; settings: SF-268, 48 h
[4] = Inhibition of TPA-induced EBV-early antigen activation in human Raji cells relative to TPA; assay type: cell-based, human gammaherpesvirus 4
LOX IMVI = experiment: Cytotoxicity against human LOX IMVI cells after 48 hrs by SRB assay; assay type: functional
SNB-19 = experiment: Cytotoxicity against human SNB-19 cells after 48 hrs by SRB assay; assay type: functional; settings: SNB-19, 48 h
HT-29 = experiment: Cytotoxicity against human HT-29 cells after 48 hrs by SRB assay; assay type: functional; settings: HT-29, 48 h
EKVX = experiment: Cytotoxicity against human EKVX cells after 48 hrs by SRB assay; assay type: functional
SK-MEL-2 = experiment: Cytotoxicity against human SK-MEL-2 cells after 48 hrs by SRB assay; assay type: functional; settings: SK-MEL-2, 48 h
UO-31 = experiment: Cytotoxicity against human UO-31 cells after 48 hrs by SRB assay; assay type: functional; settings: UO-31, 48 h; summary of the method: as §1
NCI/ADR-RES = experiment: Cytotoxicity against human NCI/ADR-RES cells after 48 hrs by SRB assay; assay type: functional
NCI-H322M = experiment: Cytotoxicity against human NCI-H322M cells after 48 hrs by SRB assay; assay type: functional
COLO 205 = experiment: Cytotoxicity against human COLO205 cells after 48 hrs by SRB assay; assay type: functional; settings: COLO 205, 48 h
MOLT-4 = experiment: Cytotoxicity against human MOLT-4 cells after 48 hrs by SRB assay; assay type: functional; settings: MOLT-4, 48 h
NCI-H23 = experiment: Cytotoxicity against human NCI-H23 cells after 48 hrs by SRB assay; assay type: functional; settings: NCI-H23, 48 h
SF-295 = experiment: Cytotoxicity against human SF-295 cells after 48 hrs by SRB assay; assay type: functional; settings: SF-295, 48 h
Raji [5] = experiment: Inhibition of TPA-induced EBV-early antigen activation in human Raji cells at 10 molar ratio relative to TPA; assay type: cell-based; parameters: scale not given: the % may be the effect or the level left; settings: human gammaherpesvirus 4
SN12C = experiment: Cytotoxicity against human SN12C cells after 48 hrs by SRB assay; assay type: functional
RPMI-8226 = experiment: Cytotoxicity against human RPMI8226 cells after 48 hrs by SRB assay; assay type: functional; settings: RPMI-8226, 48 h
RXF 393 = experiment: Cytotoxicity against human […] cells after 48 hrs by SRB assay; assay type: functional; settings: RXF 393, 48 h
HCC 2998 = experiment: Cytotoxicity against human HCC2998 cells after 48 hrs by SRB assay; assay type: functional; settings: HCC 2998, 48 h
[6] = Cytotoxicity against human Raji cells assessed as cell viability at 1000 molar ratio; assay type: cell-based; settings: read-out: Activity; summary of the method: as §2
HOP-62 = experiment: Cytotoxicity against human HOP-62 cells after 48 hrs by SRB assay; assay type: functional; settings: HOP-62, 48 h
SW-620 = experiment: Cytotoxicity against human SW620 cells after 48 hrs by SRB assay; assay type: functional; settings: SW-620, 48 h
A549 = experiment: Cytotoxicity against human A549 cells after 48 hrs by SRB assay; assay type: functional; settings: A549, 48 h
U-251 = experiment: Cytotoxicity against human U251 cells after 48 hrs by SRB assay; assay type: functional; settings: U-251, 48 h; summary of the method: as §1
KM12 = experiment: Cytotoxicity against human KM12 cells after 48 hrs by SRB assay; assay type: functional; settings: KM12, 48 h
NCI-H460 = experiment: Cytotoxicity against human NCI-H460 cells after 48 hrs by SRB assay; assay type: functional; settings: NCI-H460, 48 h
[7] = Cytotoxicity against human SK MEL28 cells after 48 hrs by SRB assay; assay type: functional; settings: SK-MEL-28, 48 h
UACC-257 = experiment: Cytotoxicity against human UACC-257 cells after 48 hrs by SRB assay; assay type: functional; settings: UACC-257, 48 h; summary of the method: as §1
Mus musculus = experiment: Antiinflammatory activity against TPA-induced ear edema in mouse; assay type: functional
Summary of the method: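 Specific-pathogen-free female ICR mice were housed five per cage at 24 ± 2 °C. Inflammation was induced on the ear with TPA at 1 µg/ear, and the test agent was applied per ear. Ear edema inhibition was expressed as ID50 in mg per ear.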

[8] = Cytotoxicity against human HCT 116 cells after 48 hrs by SRB assay; assay type: functional; settings: HCT-116, 48 h
OVCAR-5 = experiment: Cytotoxicity against human OVCAR5 cells after 48 hrs by SRB assay; assay type: functional; settings: OVCAR-5, 48 h
NCI-H226 = experiment: Cytotoxicity against human NCI-H226 cells after 48 hrs by SRB assay; assay type: functional; settings: NCI-H226, 48 h
Raji [9] = experiment: Inhibition of TPA-induced EBV-early antigen activation in human Raji cells at 100 molar ratio relative to TPA; assay type: cell-based; parameters: scale not given: the % may be the effect or the level left; settings: human gammaherpesvirus 4
[10] = Cytotoxicity against human Raji cells assessed as cell viability at 500 molar ratio; assay type: cell-based; settings: read-out: Activity; summary of the method: as §2
[11] = Cytotoxicity against human Raji cells assessed as cell viability at 100 molar ratio; assay type: cell-based; settings: read-out: Activity; summary of the method: as §2
HOP-92 = experiment: Cytotoxicity against human HOP-92 cells after 48 hrs by SRB assay; assay type: functional; settings: HOP-92, 48 h
HL-60 = experiment: Cytotoxicity against human HL-60 cells after 48 hrs by SRB assay; assay type: functional; settings: HL-60, 48 h
Raji [12] = experiment: Inhibition of TPA-induced EBV-early antigen activation in human Raji cells at 1000 molar ratio relative to TPA; assay type: cell-based; parameters: scale not given: the % may be the effect or the level left; settings: human gammaherpesvirus 4
OVCAR-3 = experiment: Cytotoxicity against human OVCAR-3 cells after 48 hrs by SRB assay; assay type: functional; settings: OVCAR-3, 48 h
SK-MEL-5 = experiment: Cytotoxicity against human SK-MEL-5 cells after 48 hrs by SRB assay; assay type: functional; settings: SK-MEL-5, 48 h
TK-10 = experiment: Cytotoxicity against human TK-10 cells after 48 hrs by SRB assay; assay type: functional; settings: TK-10, 48 h; summary of the method: as §1
MCF7 = experiment: Cytotoxicity against human MCF7 cells after 48 hrs by SRB assay; assay type: functional; settings: MCF7, 48 h
BT-549 = experiment: Cytotoxicity against human BT-549 cells after 48 hrs by SRB assay; assay type: functional; settings: BT-549, 48 h
CAKI-1 = experiment: Cytotoxicity against human Caki-1 cells after 48 hrs by SRB assay; assay type: functional; settings: CAKI-1, 48 h
OVCAR-8 = experiment: Cytotoxicity against human OVCAR8 cells after 48 hrs by SRB assay; assay type: functional; settings: OVCAR-8, 48 h

SMILES: CCCCOC(=O)[C@H]1O[C@@H](O[C@H]2CC[C@]3(C)[C@H]4CC=C5[C@@H]6CC(C)(C)CC[C@]6(C(=O)O[C@@H]6O[C@H](CO)[C@@H](O)[C@H](O)[C@H]6O)CC[C@@]5(C)[C@]4(C)CC[C@H]3C2(C)C)[C@H](O)[C@@H](O)[C@@H]1O
- GI50 (MDA-MB-231): 1150 nM
- GI50 (IGROV-1): 1700 nM
- GI50 (MDA-MB-435): 2520 nM
- GI50 (HCT-15): 6.73 µM
- GI50 (PC-3): 1260 nM
- GI50 (ACHN): 6.29 µM
- GI50 (Malme-3M): 1470 nM
- GI50 (786-0): 1560 nM
- GI50 (T47D): 1750 nM
- Activity (Raji [1]): 48.1%
- GI50 [2]: 1620 nM
- viability at 10 molar ratio [3]: > 80%
- GI50 (UACC-62): 890 nM
- GI50 (CCRF-CEM): 23.1 µM
- GI50 (K562): 1580 nM
- GI50 (SF-268): 2170 nM
- IC50 [4]: 479 molar ratio
- GI50 (LOX IMVI): 810 nM
- GI50 (SNB-19): 1440 nM
- GI50 (HT-29): 2070 nM
- GI50 (EKVX): 3.39 µM
- GI50 (SK-MEL-2): 1850 nM
- GI50 (UO-31): 12.7 µM
- GI50 (NCI/ADR-RES): > 50 µM
- GI50 (NCI-H322M): 4.08 µM
- GI50 (COLO 205): 1360 nM
- GI50 (MOLT-4): 1000 nM
- GI50 (NCI-H23): 1480 nM
- GI50 (SF-295): 2560 nM
- Activity (Raji [5]): 100%
- GI50 (SN12C): 1390 nM
- GI50 (RPMI-8226): 780 nM
- GI50 (RXF 393): 1650 nM
- GI50 (HCC 2998): 890 nM
- viability at 1000 molar ratio [6]: 70%
- GI50 (HOP-62): 2220 nM
- GI50 (SW-620): 1930 nM
- GI50 (A549): 1830 nM
- GI50 (U-251): 1060 nM
- GI50 (KM12): 2080 nM
- GI50 (NCI-H460): 2510 nM
- GI50 [7]: 2600 nM
- GI50 (UACC-257): 4.18 µM
- ID50 (Mus musculus): 0.07 mg
- GI50 [8]: 1120 nM
- GI50 (OVCAR-5): 3.07 µM
- GI50 (NCI-H226): 1490 nM
- Activity (Raji [9]): 70%
- viability at 500 molar ratio [10]: > 80%
- viability at 100 molar ratio [11]: > 80%
- GI50 (HOP-92): 1040 nM
- GI50 (HL-60): 1210 nM
- Activity (Raji [12]): 10.1%
- GI50 (OVCAR-3): 3.27 µM
- GI50 (SK-MEL-5): 930 nM
- GI50 (TK-10): 1850 nM
- GI50 (MCF7): 1600 nM
- GI50 (BT-549): 1700 nM
- GI50 (CAKI-1): 17.2 µM
- GI50 (OVCAR-8): 4.28 µM
